# In ChEMBL document CHEMBL1142097, “EthA, a common activator of thiocarbamide-containing drugs acting on different mycobacterial targets” (Antimicrob Agents Chemother, 2007):
# The source made the active and inactive calls. The rule behind the calls is not given here.
# How the values were obtained:
# [1] = test system: Mycobacterium tuberculosis variant bovis; test: Inhibition of oleic acid synthesis in Mycobacterium bovis BCG str. Pasteur 1173P2 overexpressing ethA gene; format: functional
# How it was run: (§1)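 Mid-log cultures in Sauton medium exposed to graded drug concentrations (μg/ml) for 16 h at 37°C, then pulsed with 1 μCi/ml [2-14C]acetate for 8 h at 37°C. Cells PBS-washed, hydrolysed with 15% tetrabutylammonium hydroxide at 100°C overnight, methylated with CH3I in CH2Cl2; fatty and mycolic acid methyl esters resolved by TLC and autoradiographed.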
# [2] = test system: Mycobacterium tuberculosis variant bovis; test: Inhibition of mycolic acid synthesis in Mycobacterium bovis BCG str. Pasteur 1173P2 overexpressing ethA gene; format: functional; how it was run: as §1
smiles,measurement,setting,value
CC(C)CCSc1ccc(NC(=S)Nc2ccc(SCCC(C)C)cc2)cc1,Activity,[1],Active
same,Activity,[2],Active
